Experimental data taken from ChEMBL document CHEMBL4364341, “Radiosensitization of Head and Neck Squamous Cell Carcinoma (HNSCC) by a Podophyllotoxin” (ACS Med Chem Lett, 2019).
The source made the active and inactive calls. The rule behind the calls is not given here.

Assays:
[1] = system: SCC-25; test: Synergistic antiproliferative activity against human SCC25 cells assessed as reduction in colony formation unit followed by irradiation with 5 Gy IR and measured after 10 to 14 days by crystal violet staining based assay; format: functional, cell-based
[2] = system: FaDu; test: Antiproliferative activity against human FADU cells assessed as fractional inhibition at 0.005 uM after 6 days in absence of irradiation by MTT assay; format: functional
Summary of the method: (§1)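 FaDu or SCC-25 cells were grown in DMEM with 10% FBS at 37 °C and 5% CO2. They were seeded at 1000 cells/well in 96-well plates for 24 h, then dosed with compound (fresh DMSO stock diluted in medium) or vehicle. After 1 h, X-rays were given with a sliding 5 mm lead shield, so one plate held 0, 2.5, 5 and 10 Gy columns. After 6 days, MTT (0.5 mg/mL, 45 min) was added, then DMSO, and A570 was read. Values were normalised to the unirradiated vehicle control. Fractional inhibition = 1 − surviving fraction.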

[3] = system: FaDu; test: Induction of apoptosis in human FADU cells assessed as decrease in Bcl2 at 0.5 uM incubated for 48 hrs by immunoblot analysis; format: functional, cell-based
Summary of the method: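 FaDu cells received compound at 0.5 μM, 5 Gy IR, or both. After 48 h, lysates were immunoblotted for NRF2, cyclin B1, CDK1, Bax and Bcl-2. Membranes were then stripped and reprobed for β-actin as the loading control.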

[4] = system: FaDu; test: Synergistic antiproliferative activity against human FADU cells assessed as combination index at 0.05 uM preincubated for 1 hr followed by irradiation with 10 Gy IR and measured after 6 days by MTT assay; format: functional
Summary of the method: (§2)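 Combination index was calculated by the Chou–Talalay median-effect method from the 6-day MTT viability data of the single-plate compound/X-ray (2.5, 5, 10 Gy) design. CI < 1 denotes synergy, CI = 1 additivity and CI > 1 antagonism.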

[5] = system: SCC-25; test: Synergistic antiproliferative activity against human SCC25 cells assessed as fractional inhibition at 0.005 uM preincubated for 1 hr followed by irradiation with 2.5 Gy IR and measured after 6 days by MTT assay (reference value: 0.011); format: functional
Summary of the method: (§3)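 SCC-25 cells seeded 1000/well in 96-well plates in DMEM/10% FBS and left 24 h. Drug or vehicle added, then after 1 h X-irradiated to 2.5, 5 or 10 Gy on one plate using a shifted lead shield. Plates incubated 6 days, then MTT (0.5 mg/mL, 45 min), DMSO solubilisation, absorbance at 570 nm. Fractional inhibition = 1 − fraction of surviving cells.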

[6] = system: SCC-25; test: Synergistic antiproliferative activity against human SCC25 cells assessed as fractional inhibition at 0.05 uM preincubated for 1 hr followed by irradiation with 5 Gy IR and measured after 6 days by MTT assay (reference value: 0.133); format: functional; summary of the method: as §3
[7] = system: SCC-25; test: Synergistic antiproliferative activity against human SCC25 cells assessed as fractional inhibition at 0.5 uM preincubated for 1 hr followed by irradiation with 5 Gy IR and measured after 6 days by MTT assay (reference value: 0.133); format: functional; summary of the method: as §3
[8] = system: SCC-25; test: Induction of cell cycle arrest in human SCC25 cells at 0.5 uM by propidium iodide staining based flow cytometry; format: functional
Summary of the method: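 Cell-cycle distribution was measured by propidium iodide staining and flow cytometry. Readings were taken 6 and 24 h after compound alone, 5 Gy IR alone, or the combination, against control.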

[9] = system: SCC-25; test: Synergistic antiproliferative activity against human SCC25 cells assessed as combination index at 5 uM preincubated for 1 hr followed by irradiation with 5 Gy IR and measured after 6 days by MTT assay; format: functional
Summary of the method: (§4)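 SCC-25 cells grown in DMEM with 10% FBS at 37 °C, 5% CO2, seeded 1000 cells/well in 96-well plates and left 24 h. Drug in DMSO, diluted in complete medium, added 1 h before X-irradiation. A movable 5 mm lead shield gave 0, 2.5, 5 or 10 Gy on one plate. After 6 days, MTT readout at 570 nm. Combination index by Chou–Talalay from viability data.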

[10] = system: SCC-25; test: Synergistic antiproliferative activity against human SCC25 cells assessed as combination index at 5 uM preincubated for 1 hr followed by irradiation with 10 Gy IR and measured after 6 days by MTT assay; format: functional; summary of the method: as §4
[11] = system: SCC-25; test: Synergistic antiproliferative activity against human SCC25 cells assessed as fractional inhibition at 5 uM preincubated for 1 hr followed by irradiation with 10 Gy IR and measured after 6 days by MTT assay (reference value: 0.347); format: functional; summary of the method: as §3
[12] = system: FaDu; test: Synergistic antiproliferative activity against human FADU cells assessed as combination index at 0.05 uM preincubated for 1 hr followed by irradiation with 5 Gy IR and measured after 6 days by MTT assay; format: functional; summary of the method: as §2
[13] = system: SCC-25; test: Synergistic induction of cell cycle arrest in human SCC25 cells at 0.5 uM followed by irradiation with 5Gy IR incubated for 6 hrs by propidium iodide staining based flow cytometry; format: functional
Summary of the method: (§5)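 FaDu or SCC-25 cells, untreated, given 5 Gy IR, drug, or drug plus 5 Gy. Cell-cycle distribution by propidium iodide staining and flow cytometry at 6 h and 24 h after treatment. G0/G1, S and G2/M fractions compared with control by t test.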

[14] = system: FaDu; test: Synergistic antiproliferative activity against human FADU cells assessed as fractional inhibition at 5 uM preincubated for 1 hr followed by irradiation with 2.5 Gy IR and measured after 6 days by MTT assay (reference value: 0.131); format: functional; summary of the method: as §1
[15] = system: FaDu; test: Synergistic induction of cell cycle arrest in human FADU cells assessed as increase in accumulation at G2/M phase at 0.5 uM followed irradiation with 5Gy IR incubated for 24 hrs by propidium iodide staining based flow cytometry; format: functional; summary of the method: as §5
[16] = target: T1, Nuclear factor erythroid 2-related factor 2 (Homo sapiens) (UniProt Q16236); test: Synergistic inhibition of Nrf2 in human FADU cells at 0.5 uM followed by irradiation with 5 Gy IR incubated for 48 hrs by immunofluorescence analysis; format: cell-based
T1 sequence (whole entry): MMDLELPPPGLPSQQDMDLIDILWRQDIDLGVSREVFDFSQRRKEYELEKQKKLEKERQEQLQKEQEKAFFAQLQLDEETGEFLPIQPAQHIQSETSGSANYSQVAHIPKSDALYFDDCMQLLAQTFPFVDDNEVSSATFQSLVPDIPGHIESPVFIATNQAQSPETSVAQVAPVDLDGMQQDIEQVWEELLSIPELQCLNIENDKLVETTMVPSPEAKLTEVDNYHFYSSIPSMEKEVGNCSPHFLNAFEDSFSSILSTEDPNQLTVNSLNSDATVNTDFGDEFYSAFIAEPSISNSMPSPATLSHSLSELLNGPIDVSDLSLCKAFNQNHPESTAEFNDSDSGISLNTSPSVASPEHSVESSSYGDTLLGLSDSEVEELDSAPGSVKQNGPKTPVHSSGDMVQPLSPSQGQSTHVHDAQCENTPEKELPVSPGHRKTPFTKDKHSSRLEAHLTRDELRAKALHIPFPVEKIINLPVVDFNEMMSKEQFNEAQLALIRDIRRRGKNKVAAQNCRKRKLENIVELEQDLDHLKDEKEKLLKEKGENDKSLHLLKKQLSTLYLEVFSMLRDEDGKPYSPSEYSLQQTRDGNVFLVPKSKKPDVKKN

[17] = system: FaDu; test: Synergistic induction of cell cycle arrest in human FADU cells assessed as decrease in accumulation at S phase at 0.5 uM followed irradiation with 5Gy IR incubated for 24 hrs by propidium iodide staining based flow cytometry; format: functional; summary of the method: as §5

SMILES: COc1ccc2c(c1)N(CCO)C1=C(C(=O)OC1)C2c1ccccc1 (configuration not stated)
- inhibition [1]: Dose-dependent effect
- fractional inhibitory concentration index (FICI) [2]: 0.145
- Activity [3]: Active
- CI [4]: 0.572
- fractional inhibitory concentration index (FICI) [5]: 0.015
- fractional inhibitory concentration index (FICI) [6]: 0.05
- fractional inhibitory concentration index (FICI) [7]: 0.658
- Activity [8]: inactive
- CI [9]: 0.652
- CI [10]: 1.017
- fractional inhibitory concentration index (FICI) [11]: 0.71
- CI [12]: 1.18
- Activity [13]: inactive
- fractional inhibitory concentration index (FICI) [14]: 0.501
- fold change (FC) [15]: 2
- inhibition [16]: Active
- Activity [17]: Active
